Columns and labels:
Rattus norvegicus [1] = experiment: In vivo triglyceride lowering activity dosed at 0.10 % of the diet.; assay type: functional
Summary of the method: (§1)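 Normal rats were dosed in the diet. Serum sterol and triglyceride levels were measured and expressed as the mean percent of control values. Significance versus control was reported at p < 0.05, 0.01 and 0.001.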

Rattus norvegicus [2] = experiment: In vivo sterol lowering activity when dosed as 0.03 % of the diet; assay type: functional; summary of the method: as §1
Rattus norvegicus [3] = experiment: In vivo triglyceride lowering activity when dosed as 0.01 % of the diet; assay type: functional; summary of the method: as §1
Rattus norvegicus [4] = experiment: In vivo sterol lowering activity when dosed as 0.01 % of the diet; assay type: functional; summary of the method: as §1
Rattus norvegicus [5] = experiment: In vivo sterol lowering activity at dose of 0.10 % of the diet; assay type: functional; summary of the method: as §1
Rattus norvegicus [6] = experiment: In vivo triglyceride lowering activity when dosed at 0.03 % of the diet; assay type: functional; summary of the method: as §1
[7] = target: T1, Sterol O-acyltransferase 1 (Rattus norvegicus) (UniProt O70536); experiment: In vitro inhibition of acyl coenzyme A:cholesterol acyltransferase; design: concentration or dose not given beside the values; conditions: concentration not given here
T1 sequence (whole entry): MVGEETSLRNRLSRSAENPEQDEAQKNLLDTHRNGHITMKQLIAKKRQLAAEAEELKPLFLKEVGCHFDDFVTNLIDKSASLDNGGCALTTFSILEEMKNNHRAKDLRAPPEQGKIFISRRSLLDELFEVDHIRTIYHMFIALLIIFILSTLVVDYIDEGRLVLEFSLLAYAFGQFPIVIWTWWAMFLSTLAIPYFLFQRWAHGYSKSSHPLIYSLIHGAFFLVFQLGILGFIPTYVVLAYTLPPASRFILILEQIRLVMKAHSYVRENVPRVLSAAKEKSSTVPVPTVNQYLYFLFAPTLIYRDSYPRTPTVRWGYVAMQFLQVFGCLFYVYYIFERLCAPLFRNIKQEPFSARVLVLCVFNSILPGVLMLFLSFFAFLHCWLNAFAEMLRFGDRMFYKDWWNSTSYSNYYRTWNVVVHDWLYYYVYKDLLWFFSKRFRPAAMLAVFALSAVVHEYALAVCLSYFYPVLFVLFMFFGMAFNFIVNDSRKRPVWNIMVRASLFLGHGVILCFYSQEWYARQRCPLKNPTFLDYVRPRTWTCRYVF
Summary of the method: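 Enzyme fatty acyl-CoA:cholesterol acyltransferase (ACAT), assayed in vitro at a single drug concentration of 5.2 μg/mL. The value is the mean percent inhibition of enzyme activity.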

Row | SMILES | serum triglyceride, percent of control (Rattus norvegicus [1]) | serum sterol level, percent of control (Rattus norvegicus [2]) | serum triglyceride level, percent of control (Rattus norvegicus [3]) | serum sterol level, % of control (Rattus norvegicus [4]) | serum sterol level, percent of control (Rattus norvegicus [5]) | serum triglyceride level, percent of control (Rattus norvegicus [6]) | inhibition [7]
1 | CCCCCCCCCCCCCCCCNc1csc(C(=O)O)c1 | 79% | 101% | 112% | 98% | 98% | 103% | 70%
2 | CCCCCCCCCCCCCCCCNc1ccc(C(=O)OCCO)cc1 | <52% | 92% | <75% | 106% | <83% | <65% | 17%
3 | CCCCCCCCCCCCCCCCNc1ccc(C(=O)NNC(C)=O)cc1 | <66% | <83% | 75% | 93% | 91% | <74% | 21%
4 | CCCCCCCCCCCCCCCCNc1ccc(CCCC(=O)O)cc1 | <51% | 95% | <68% | 100% | 97% | <61% | < 32%
5 | CCCCCCCCCCCCCCCCNc1cc(C(=O)[O-])cc(C(=O)[O-])c1.[Na+].[Na+] | 103% | 99% | 96% | 92% | 90% | 115% | 0%
6 | CCCCCCCCCCCCCCCCNc1ccc(C(=O)NO)cc1 | 82% | 106% | 70% | 106% | 104% | 76% | 9%
7 | CCCCCCCCCCCCCCCCNc1ccc(C(=O)NC(C)=O)cc1 | 74% | <87% | 86% | 93% | 91% | 73% | < 35%
8 | CCCCCCCCCCCCCCCCNc1ccc(C(=O)NCC(=O)OCC)cc1 | <69% | 96% | 78% | 92% | 92% | 74% | 16%
9 | CCCCCCCCCCCCCCCCNc1ccc(C(=O)O)c(OCCCCCCCCCCCCCCCC)c1 | 84% | 99% | 126% | 90% | 95% | 82% | 6%
10 | CCCCCCCCCCCCCCCCNc1ccc(C(=O)N2CCCCCC2)cc1 | 68% | 105% | 72% | 110% | 106% | 90% | < 61%
11 | CCCCCCCCCCCCCCCCNc1ccc(C(SCC)SCC)cc1 | 77% | 101% | 86% | 96% | 88% | 106% | 0%
12 | CCCCCCCCCCCCCCCCNc1ccc(C(=O)CC#N)cc1 | 130% | 104% | 132% | 107% | 115% | 140% | < 22%
13 | CCCCCCCCCCCCCCCCNc1ccc(C(=O)NCC(O)CO)cc1 (stereo unspecified) | <48% | 88% | 114% | 99% | <72% | <73% | < 61%
14 | CCCCCCCCCCCCCCCCNc1ccc(CCC(=O)O)cc1 | <37% | <80% | <59% | 88% | 92% | <50% | 50%
15 | CCCCCCCCCCCCCCCCNc1ccc(C(=O)CS(C)(=O)=O)cc1 | 110% | 97% | 88% | 98% | 100% | 112% | 0%
16 | CCCCCCCCCCCCCCCCN(CC(=O)OCC)c1ccc(C(=O)OC)cc1 | 104% | 100% | 113% | 106% | 104% | 97% | 12%
17 | CCCCCCCCCCCCCCCCNc1ccc(C(=O)Nc2ccc(C(=O)O)cc2)cc1 | 103% | <87% | 85% | 95% | 100% | 121% | 12%
18 | CCCCCCCCCCCCCCCCNc1ccc(C(=O)Oc2ccc(Cl)cc2)cc1 | 83% | <86% | 91% | 94% | 91% | 85% | 0%
19 | CCCCCCCCCCCCCCCCNc1ccc(C(=O)NS(=O)(=O)c2ccc(N)cc2)cc1 | 111% | 89% | 78% | 93% | 105% | 87% | 14%
20 | CCCCCCCCCCCCCCCCNc1ccc(C(=O)NC(C)(C)C(=O)O)cc1 | 83% | 95% | 84% | 89% | 88% | 90% | 13%
21 | CCCCCCCCCCCCCCCCNc1ccc(C(=O)NS(C)(=O)=O)cc1 | <54% | <84% | 77% | 94% | <87% | <73% | 11%
22 | CCCCCCCCCCCCCCCCNc1ccc(C(=O)C[S+](C)[O-])cc1 (stereo unspecified) | – | 95% | <64% | 95% | – | <55% | 6%
23 | CCCCCCCCCCCCCCCCNc1ccc(C#N)cc1 | 75% | 92% | 83% | 86% | 96% | 71% | –
24 | CCCCCCCCCCCCCCCCNc1ccc(C(=O)OCC(O)CO)cc1 (stereo unspecified) | <45% | <82% | <73% | <85% | <71% | <67% | –
25 | CCCCCCCCCCCCCCCCCCN(C)c1ccc(C(=O)O)cc1 | <75% | 92% | 86% | 101% | 91% | <61% | –
26 | CCCCCCCCCCCCCCN(C(C)=O)c1ccc(C(=O)O)cc1 | 96% | <80% | 98% | 95% | 91% | 80% | –

— ChEMBL document CHEMBL1122366, “Potential antiatherosclerotic agents. 3. Substituted benzoic and non benzoic acid analogues of cetaben” (1983)
